Assays:
Type in all cases: functional
[1] = Anticancer activity against human KBVIN cells after 3 days by SRB assay; conditions: 72 h, read-out: ED50 (the source's name)
In short: (§1)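 Cells seeded at 1500–7500 per well, compounds added from DMSO-diluted stock, grown 3 days in RPMI-1640 with 25mM HEPES, 0.25% sodium bicarbonate, 10% FBS and kanamycin. Attached cells fixed in cold 50% TCA, stained with 0.4% sulforhodamine B, absorbance read at 562 nm after dye solubilization. ED50 is the 50% growth-reduction concentration, averaged from at least three independent determinations.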

[2] = tested on: KB; test: Anticancer activity against human KB cells after 3 days by SRB assay; conditions: 72 h, read-out: ED50 (the source's name); in short: as §1
[3] = Selectivity ratio of ED50 for human KB cells to ED50 for human KBVIN cells
In short: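 Ratio of KB ED50 to KB-VIN ED50. Both values come from a 3-day sulforhodamine B assay with absorbance read at 562 nm. Cells were seeded at 1500–7500 per well and dosed from DMSO-diluted stock. Each ED50 is the mean of at least three independent determinations.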

SMILES | EC50 [1] [µM] | EC50 [2] [µM] | Ratio ED50 [3]
CCC1=C(O)c2c(oc(-c3ccccc3C(F)(F)F)cc2=O)C(CC)(CC)C1=O | 43.1 | 45.6 | 1
CCC1=C(O)c2c(oc(-c3ccc(CBr)cc3)cc2=O)C(CC)(CC)C1=O | 27.9 | > 46.5 | >2
CCC1=C(O)c2c(oc(-c3ccc(OC)cc3C)cc2=O)C(CC)(CC)C1=O | 2.62 | 20.9 | 8
CCC1=C(O)c2c(oc(-c3ccc(OC)c(F)c3)cc2=O)C(CC)(CC)C1=O | 0.1 | 26.7 | 250
CCC1=C(O)c2c(oc(-c3cc(C)c(C)cc3C)cc2=O)C(CC)(CC)C1=O | 4.37 | 8.2 | 2
CCC1=C(O)c2c(oc(-c3ccc(OC)c(C)c3C)cc2=O)C(CC)(CC)C1=O | 0.28 | 5.43 | 20
CCC1=C(O)c2c(oc(-c3cc(C)cc(C)c3)cc2=O)C(CC)(CC)C1=O | 0.45 | 45.5 | 100
CCC1=C(O)c2c(oc(-c3cc(C)c(OC)cc3C)cc2=O)C(CC)(CC)C1=O | 7.58 | 36.6 | 5
CCCc1ccc(-c2cc(=O)c3c(o2)C(CC)(CC)C(=O)C(CC)=C3O)cc1 | 12.2 | > 53 | >4
CCC1=C(O)c2c(oc(-c3cccc(OC(F)(F)F)c3)cc2=O)C(CC)(CC)C1=O | 9.95 | > 47.4 | >5
CCC1=C(O)c2c(oc(-c3cccc(C(F)(F)F)c3)cc2=O)C(CC)(CC)C1=O | 5.42 | 35.7 | 6.6
CCC1=C(O)c2c(oc(-c3ccccc3F)cc2=O)C(CC)(CC)C1=O | 3.93 | > 56.2 | >14
CCC1=C(O)c2c(oc(-c3ccc(OC)c(Cl)c3)cc2=O)C(CC)(CC)C1=O | 1.37 | 24.9 | 18
CCC1=C(O)c2c(oc(-c3ccc(C(F)(F)F)cc3)cc2=O)C(CC)(CC)C1=O | 10.3 | 35.7 | 3.5
CCOc1cccc(-c2cc(=O)c3c(o2)C(CC)(CC)C(=O)C(CC)=C3O)c1OCC | 31.7 | 44.6 | 1.4
CCC1=C(O)c2c(oc(-c3cccc(F)c3)cc2=O)C(CC)(CC)C1=O | 3.09 | > 56.2 | >18
CCC1=C(O)c2c(oc(-c3cc(C)ccc3F)cc2=O)C(CC)(CC)C1=O | 3.24 | 47.3 | 15
CCC1=C(O)c2c(oc(-c3ccc(O)cc3)cc2=O)C(CC)(CC)C1=O | 20.6 | 20.6 | 1
CCC1=C(O)c2c(oc(-c3cccc(C)c3)cc2=O)C(CC)(CC)C1=O | 3.69 | 49.7 | 14
CCC1=C(O)c2c(oc(-c3ccc(OC)c(C)c3)cc2=O)C(CC)(CC)C1=O | 0.1 | 28.5 | 273
CCC1=C(O)c2c(oc(-c3cccc(C)c3C)cc2=O)C(CC)(CC)C1=O | 0.85 | 3.1 | 4
CCC1=C(O)c2c(oc(-c3cc(C)ccc3C)cc2=O)C(CC)(CC)C1=O | 3.41 | 14.5 | 4
CCC1=C(O)c2c(oc(-c3ccc(OC(F)(F)F)cc3)cc2=O)C(CC)(CC)C1=O | 9.95 | 36.5 | 4
CCC1=C(O)c2c(oc(-c3ccccc3C)cc2=O)C(CC)(CC)C1=O [6,8,8-TRIETHYL-2-METHYL DESMOSDUMOTIN B] | 2.41 | 40.9 | 17
CCC1=C(O)c2c(oc(-c3ccc(C)c(F)c3)cc2=O)C(CC)(CC)C1=O | 2.95 | 28.1 | 10

SMILES | EC50 [1] [µM] | EC50 [2] [µM] | Ratio ED50 [3]
CCC1=C(O)c2c(oc(-c3cc(C)c(O)c(C)c3)cc2=O)C(CC)(CC)C1=O | 8.9 | 18.3 | 2
CCC1=C(O)c2c(oc(-c3cc(OC)ccc3OC)cc2=O)C(CC)(CC)C1=O | 2.51 | 8.8 | 4
CCC1=C(O)c2c(oc(-c3ccc(F)c(C)c3)cc2=O)C(CC)(CC)C1=O | 1.62 | 40.5 | 24
CCC1=C(O)c2c(oc(-c3ccc(C)c(C)c3)cc2=O)C(CC)(CC)C1=O | 0.71 | 35.5 | 50
CCC1=C(O)c2c(oc(-c3ccc(SC)cc3)cc2=O)C(CC)(CC)C1=O | 1.38 | > 52.1 | >38
CCC1=C(O)c2c(oc(-c3cccc(OC)c3)cc2=O)C(CC)(CC)C1=O | 1.22 | 13.3 | 11
CCC1=C(O)c2c(oc(-c3ccc(C)cc3C)cc2=O)C(CC)(CC)C1=O | 8.52 | 41.2 | 5
CCC1=C(O)c2c(oc(-c3ccc(COC)cc3)cc2=O)C(CC)(CC)C1=O | 3.4 | > 52.4 | 15
CCC1=C(O)c2c(oc(-c3ccc(C(C)(C)C)cc3)cc2=O)C(CC)(CC)C1=O | 17.4 | 29.3 | 2
CCC1=C(O)c2c(oc(-c3ccc(OC)cc3)cc2=O)C(CC)(CC)C1=O | 0.68 | 17.7 | 26
CCC1=C(O)c2c(oc(-c3ccccc3OC)cc2=O)C(CC)(CC)C1=O | 3.26 | 40.8 | 13
CCC1=C(O)c2c(oc(-c3ccc(O)c(O)c3)cc2=O)C(CC)(CC)C1=O | 5.41 | 10 | 2
CCOc1ccc(-c2cc(=O)c3c(o2)C(CC)(CC)C(=O)C(CC)=C3O)cc1 | 7.54 | > 52.4 | >7
CCC1=C(O)c2c(oc(-c3ccc(C)c(Cl)c3)cc2=O)C(CC)(CC)C1=O | 2.15 | 39 | 18
CCCOc1ccc(-c2cc(=O)c3c(o2)C(CC)(CC)C(=O)C(CC)=C3O)cc1 | 29.2 | > 50.5 | >2
CCC1=C(O)c2c(oc(-c3ccc(Br)cc3)cc2=O)C(CC)(CC)C1=O | 15.7 | > 48.1 | 3
CCC1=C(O)c2c(oc(-c3cc(OC)c(OC)c(OC)c3)cc2=O)C(CC)(CC)C1=O | 5.6 | 46.7 | 8
CCC1=C(O)c2c(oc(-c3ccc(OC)c(OC)c3)cc2=O)C(CC)(CC)C1=O | 1 | 14.7 | 15
CCC1=C(O)c2c(oc(-c3cccc(OC)c3OC)cc2=O)C(CC)(CC)C1=O | 4.02 | 35.2 | 9
CCC1=C(O)c2c(oc(-c3ccc(C(C)C)cc3)cc2=O)C(CC)(CC)C1=O | 1.08 | 8.13 | –
CCCCc1ccc(-c2cc(=O)c3c(o2)C(CC)(CC)C(=O)C(CC)=C3O)cc1 | 37 | 111 | 3
CCC1=C(O)c2c(oc(-c3cc(Cl)c(OC)c(OC)c3)cc2=O)C(CC)(CC)C1=O | 8.4 | 21.8 | 3
CCC1=C(O)c2c(oc(-c3ccc(O)c(C)c3C)cc2=O)C(CC)(CC)C1=O | 2.75 | 6.5 | 2
CCC1=C(O)c2c(oc(-c3ccc(OC)c(OC)c3OC)cc2=O)C(CC)(CC)C1=O | 1.57 | 9.4 | 6

Source: ChEMBL document CHEMBL1250520, “Antitumor agents. 280. Multidrug resistance-selective desmosdumotin B analogues” (2010)
